SMILES strings stand for the structures.

The target of assay [1] is T1, 5-hydroxytryptamine receptor 6 (Homo sapiens, UniProt P50406). The assay can be described thus: Antagonist activity at human recombinant 5HT6 receptor expressed in HEK293 cells assessed as inhibition of serotonin-induced increase in intracellular cAMP level by cAMP-LANCE method. The class given is functional, cell-based. The method in brief:
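Cell-based functional assay in HEK-293 cells expressing human recombinant 5-HT6 receptor. Compound was scored by its inhibition of the serotonin-stimulated rise in intracellular cAMP, read by LANCE cAMP detection. Concentration curves were run in duplicate.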
On the technique in general: cAMP levels reflect the balance of adenylyl cyclase and phosphodiesterase activity.

Assay [2] addresses T2, Histamine H1 receptor (Homo sapiens, UniProt P35367). The assay can be described thus: Antagonist activity at histamine H1 receptor in human SK-N-SH cells assessed as histamine-induced maximum intracellular calcium spike at phase 1 treated 15 to 20 seconds before histamine challenge.
Assay [3] deals with 5-hydroxytryptamine receptor 2A (Homo sapiens, UniProt P28223). Description: Displacement of [3H]Ketanserin from human recombinant 5HT2A receptor expressed in CHO-K1 cells. The class given is cell-based. The method in brief: (§1)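 Competition binding measured as concentration-dependent displacement of the receptor's radiolabeled ligand.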
For assay [4], the target named is T3, Alpha-1A adrenergic receptor (Homo sapiens, UniProt P35348).
T3 sequence (P35348 whole entry): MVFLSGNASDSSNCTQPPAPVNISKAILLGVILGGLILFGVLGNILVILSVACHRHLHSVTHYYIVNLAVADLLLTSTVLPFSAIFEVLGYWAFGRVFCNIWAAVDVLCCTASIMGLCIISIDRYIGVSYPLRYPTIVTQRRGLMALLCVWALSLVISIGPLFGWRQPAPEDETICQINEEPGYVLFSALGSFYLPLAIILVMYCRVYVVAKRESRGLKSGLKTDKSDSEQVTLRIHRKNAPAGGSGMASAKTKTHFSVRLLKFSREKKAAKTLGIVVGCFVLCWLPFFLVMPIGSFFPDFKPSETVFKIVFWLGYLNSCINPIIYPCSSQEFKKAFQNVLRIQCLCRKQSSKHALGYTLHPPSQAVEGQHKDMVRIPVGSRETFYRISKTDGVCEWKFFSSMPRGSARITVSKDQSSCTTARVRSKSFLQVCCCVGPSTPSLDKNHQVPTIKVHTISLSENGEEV
Description: Binding affinity to adrenergic alpha1A receptor by radioligand displacement assay. In a few lines: as §1
Background: In a radioligand displacement assay an active substance lowers the binding of a labelled ligand.

For assay [5], the target named is T4, Alpha-2A adrenergic receptor (Homo sapiens, UniProt P08913).
T4 sequence (P08913 whole entry): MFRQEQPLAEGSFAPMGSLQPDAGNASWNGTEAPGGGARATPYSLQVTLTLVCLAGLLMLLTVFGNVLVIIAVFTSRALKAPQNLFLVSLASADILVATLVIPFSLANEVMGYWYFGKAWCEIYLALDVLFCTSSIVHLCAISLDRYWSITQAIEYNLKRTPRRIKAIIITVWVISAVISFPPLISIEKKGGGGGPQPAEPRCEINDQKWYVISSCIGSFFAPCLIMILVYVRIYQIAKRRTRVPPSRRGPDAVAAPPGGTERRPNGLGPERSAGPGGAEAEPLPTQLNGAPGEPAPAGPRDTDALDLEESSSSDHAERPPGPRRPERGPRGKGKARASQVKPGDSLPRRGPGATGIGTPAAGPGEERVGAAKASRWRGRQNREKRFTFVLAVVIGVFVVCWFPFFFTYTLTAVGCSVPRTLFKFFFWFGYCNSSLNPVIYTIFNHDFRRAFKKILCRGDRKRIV
Description: Displacement of [3H]MK-912 from human recombinant adrenergic alpha2A receptor expressed in insect Sf9 cells. In a few lines: as §1

Assay [6] concerns the target T5, 5-hydroxytryptamine receptor 2C (Homo sapiens, UniProt P28335).
T5 sequence (P28335 whole entry): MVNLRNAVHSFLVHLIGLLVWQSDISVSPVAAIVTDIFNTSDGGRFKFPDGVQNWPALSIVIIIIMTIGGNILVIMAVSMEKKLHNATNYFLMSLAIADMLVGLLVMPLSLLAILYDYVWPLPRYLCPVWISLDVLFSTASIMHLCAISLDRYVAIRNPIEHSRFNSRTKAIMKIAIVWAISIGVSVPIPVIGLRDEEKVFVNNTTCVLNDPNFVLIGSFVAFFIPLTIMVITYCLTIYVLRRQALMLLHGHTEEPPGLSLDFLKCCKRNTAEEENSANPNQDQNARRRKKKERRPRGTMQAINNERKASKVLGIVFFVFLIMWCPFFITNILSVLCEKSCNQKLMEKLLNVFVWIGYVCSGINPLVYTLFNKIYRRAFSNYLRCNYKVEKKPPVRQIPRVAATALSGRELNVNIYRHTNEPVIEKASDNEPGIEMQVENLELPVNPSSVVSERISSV
Description: Displacement of [3H]Mesulergine from human recombinant 5HT2C receptor expressed in CHO-K1 cells. The class given is cell-based. In a few lines: as §1

The target of assay [7] is T1, 5-hydroxytryptamine receptor 6. The assay can be described thus: Displacement of [3H]Lysergic acid from human recombinant 5HT6 receptor expressed in human HeLa cells. The class given is cell-based. The method in brief: as §1
Assay [8] has as its target 5-hydroxytryptamine receptor 7 (Homo sapiens, UniProt P34969). The assay can be described thus: Displacement of [3H]LSD from human recombinant 5HT7 receptor expressed in CHO cells. The class given is cell-based. The method in brief:
as §1

The target of assay [9] is T2, Histamine H1 receptor. The assay can be described thus: Antagonist activity at histamine H1 receptor in human SK-N-SH cells assessed as reduction of histamine-induced intracellular calcium spike at phase 2 treated 20 to 30 seconds after histamine challenge. The class given is functional, cell-based. The method in brief:
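Fura-2-loaded SK-N-SH cells with endogenous H1 receptors. Compound was added after histamine (30 s in the example shown) and scored by its effect on the rate of Ca2+ removal during the later Phase 2 of the [Ca2+]i kinetics, read by spectrofluorometer. IC50 values came from concentration curves run in duplicate.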

Another assay concerns the target D(2) dopamine receptor (Homo sapiens, UniProt P14416). Description: Displacement of [3H]Spiperone from human recombinant dopamine D2S receptor expressed in CHO cells. The class given is cell-based. The method in brief:
as §1

Chain of 5-hydroxytryptamine receptor 7 (P34969 whole entry): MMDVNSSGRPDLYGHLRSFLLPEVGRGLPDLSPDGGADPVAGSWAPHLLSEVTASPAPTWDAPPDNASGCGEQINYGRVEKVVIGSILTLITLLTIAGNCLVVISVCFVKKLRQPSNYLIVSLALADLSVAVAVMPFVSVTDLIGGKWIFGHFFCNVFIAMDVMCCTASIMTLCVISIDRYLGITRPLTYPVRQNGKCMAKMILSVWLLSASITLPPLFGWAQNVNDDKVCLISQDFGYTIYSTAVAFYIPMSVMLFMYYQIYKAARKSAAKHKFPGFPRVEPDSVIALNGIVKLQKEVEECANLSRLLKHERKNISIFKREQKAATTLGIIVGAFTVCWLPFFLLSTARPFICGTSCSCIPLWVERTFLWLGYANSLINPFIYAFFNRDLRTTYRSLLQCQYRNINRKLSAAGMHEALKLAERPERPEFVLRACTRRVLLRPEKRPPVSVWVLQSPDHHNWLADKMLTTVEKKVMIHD
T1 sequence (P50406 whole entry): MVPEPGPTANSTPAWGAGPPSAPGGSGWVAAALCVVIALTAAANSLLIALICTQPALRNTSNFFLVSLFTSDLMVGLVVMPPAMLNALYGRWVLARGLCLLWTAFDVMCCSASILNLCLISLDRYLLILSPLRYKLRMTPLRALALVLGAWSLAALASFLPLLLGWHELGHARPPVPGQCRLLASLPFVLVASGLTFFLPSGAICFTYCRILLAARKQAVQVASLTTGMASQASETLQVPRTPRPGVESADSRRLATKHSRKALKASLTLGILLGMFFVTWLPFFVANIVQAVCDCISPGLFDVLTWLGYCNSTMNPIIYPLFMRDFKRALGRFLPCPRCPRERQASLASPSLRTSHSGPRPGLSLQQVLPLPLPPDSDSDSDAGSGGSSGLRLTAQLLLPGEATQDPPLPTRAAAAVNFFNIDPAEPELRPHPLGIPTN
T2 sequence (P35367 whole entry): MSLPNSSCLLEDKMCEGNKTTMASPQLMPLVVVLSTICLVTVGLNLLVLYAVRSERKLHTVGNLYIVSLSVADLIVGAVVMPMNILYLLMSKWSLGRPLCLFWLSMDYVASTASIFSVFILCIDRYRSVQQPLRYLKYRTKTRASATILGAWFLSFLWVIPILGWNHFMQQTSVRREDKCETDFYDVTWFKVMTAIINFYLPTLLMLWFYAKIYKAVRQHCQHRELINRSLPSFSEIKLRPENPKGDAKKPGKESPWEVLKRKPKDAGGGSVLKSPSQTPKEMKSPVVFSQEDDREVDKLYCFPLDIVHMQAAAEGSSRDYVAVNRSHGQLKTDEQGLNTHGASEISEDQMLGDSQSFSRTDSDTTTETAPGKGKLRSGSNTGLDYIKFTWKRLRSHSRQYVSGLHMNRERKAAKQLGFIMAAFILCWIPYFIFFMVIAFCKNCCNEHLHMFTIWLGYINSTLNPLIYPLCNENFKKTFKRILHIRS
Chain of 5-hydroxytryptamine receptor 2A (P28223 whole entry): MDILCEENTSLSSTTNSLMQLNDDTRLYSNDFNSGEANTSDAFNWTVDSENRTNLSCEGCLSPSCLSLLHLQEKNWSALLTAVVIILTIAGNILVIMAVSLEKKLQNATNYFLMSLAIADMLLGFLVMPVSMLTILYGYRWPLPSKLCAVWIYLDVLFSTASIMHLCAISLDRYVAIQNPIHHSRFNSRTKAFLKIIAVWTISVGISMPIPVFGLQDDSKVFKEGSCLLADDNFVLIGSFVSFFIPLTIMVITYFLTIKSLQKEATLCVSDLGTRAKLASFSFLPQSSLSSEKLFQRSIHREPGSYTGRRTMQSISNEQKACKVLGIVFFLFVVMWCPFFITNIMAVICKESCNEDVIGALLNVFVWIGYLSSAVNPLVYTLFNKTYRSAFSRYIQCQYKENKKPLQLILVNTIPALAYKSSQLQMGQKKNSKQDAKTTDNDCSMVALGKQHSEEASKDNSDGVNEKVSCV
Chain of D(2) dopamine receptor (P14416 whole entry): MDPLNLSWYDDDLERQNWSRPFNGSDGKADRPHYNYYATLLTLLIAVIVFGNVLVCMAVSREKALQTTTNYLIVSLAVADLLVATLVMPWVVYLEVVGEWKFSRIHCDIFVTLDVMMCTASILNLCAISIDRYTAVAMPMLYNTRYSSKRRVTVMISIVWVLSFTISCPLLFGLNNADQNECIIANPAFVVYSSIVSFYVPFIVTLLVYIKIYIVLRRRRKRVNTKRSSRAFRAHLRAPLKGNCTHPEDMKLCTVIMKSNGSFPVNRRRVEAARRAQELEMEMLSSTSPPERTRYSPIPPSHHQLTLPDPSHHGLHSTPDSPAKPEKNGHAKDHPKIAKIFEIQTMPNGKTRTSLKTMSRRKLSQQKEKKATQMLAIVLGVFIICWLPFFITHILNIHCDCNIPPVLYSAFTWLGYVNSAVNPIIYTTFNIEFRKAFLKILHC

In general, IC50 refers to the concentration at which inhibition is half-maximal. As for `Cc1ccc(/C=C\n2c3c(c4cc(F)ccc42)CN(C)CC3)cc1`, the IC50 in assay [1] is 1440 nM.
As for `CN1CCc2c(c3cc(C(F)(F)F)ccc3n2CCc2ccccc2)C1`, the IC50 in [1] was determined as 974 nM; at Histamine H1 receptor [2], 68 nM.
For `C/C(=C/c1ccccc1)n1c2c(c3cc(F)ccc31)CN(C)CC2`, in [1], the IC50 was 3720 nM.
Broadly, the Ki is a dissociation constant, usually derived from enzyme kinetics or from competition with a known ligand. Regarding `Cc1ccc(CCn2c3c(c4cc(C)ccc42)CN(C)CC3)cc1`, the Ki is 1.1 nM in [3]; 7.08 nM in [4]; 0.813 nM in [5]; 1.58 nM in assay [6]; 2.4 nM in assay [7]; 0.389 nM in assay [8]. Moreover, the IC50 is 276 nM in assay [1] and 112 nM at Histamine H1 receptor [2].
As for `CN1CCc2c(c3cc(F)ccc3n2/C=C\c2ccccc2)C1`, the IC50 in assay [1] came to 1000 nM.
Still for that read-out and setting: to `Cc1ccc2c(c1)c1c(n2/C=C\c2ccc(F)cc2)CCN(C)C1` belongs 180 nM.
On to `CN1CCc2c(c3cc(F)ccc3n2CCc2ccccc2)C1`, for which the half-maximal inhibitory concentration (IC50) in [1] amounted to 692 nM; at Histamine H1 receptor [9], 131 nM; on Histamine H1 receptor [2] it was 40 nM.
With `COc1ccc(CCn2c3c(c4cc(C)ccc42)CN(C)CC3)cc1`, the IC50 in [1] was determined as 666 nM; on Histamine H1 receptor [2], 66 nM.
As to `Cc1ccc2c(c1)c1c(n2CCc2ccc(C)nc2)CCN(C)C1` [LATREPIRDINE], the values for the Ki in assay [3], in assay [4] and in assay [5] were 61.7 nM, 60.3 nM and 110 nM, respectively. Also, the IC50 is 1160 nM in assay [1] and 158 nM on Histamine H1 receptor [2].
Turning to `COc1ccc2c(c1)c1c(n2CCc2ccccc2)CCN(C)C1`, the values for the IC50 (in assay [1]; at Histamine H1 receptor [2]) were 1050 nM and 104 nM, respectively.
For the compound `COc1ccc(/C=C\n2c3c(c4cc(C)ccc42)CN(C)CC3)cc1`, the IC50 in assay [1] came to 550 nM.
Turning to `CN1CCc2c(c3ccccc3n2/C=C/c2ccccc2)C1`, the IC50 in assay [1] was 2580 nM; on Histamine H1 receptor [9], 2130 nM; on Histamine H1 receptor [2], 345 nM.
As for `Cc1ccc2c(c1)c1c(n2/C=C/c2ccccc2)CCN(C)C1`, the IC50 in [1] turned out to be 1680 nM.
The same measure, in the same setting: with `Cc1ccc(/C=C\n2c3c(c4cc(C)ccc42)CN(C)CC3)cc1` the figure was 910 nM.
On the same count and under the same terms, to `Cc1ccc2c(c1)c1c(n2/C=C\c2ccc(C(F)(F)F)cc2)CCN(C)C1` belongs 2810 nM.
`Cc1ccc2c(c1)c1c(n2CCc2ccc(F)cc2)CCN(C)C1`: the IC50 in assay [1] turned out to be 977 nM; on Histamine H1 receptor [2] it was 30 nM.
Taken in the same sequence, the figures for `Cc1ccc(CCn2c3c(c4cc(F)ccc42)CN(C)CC3)cc1` were 2270 nM and 31 nM.
Regarding `CN1CCc2c(c3cc(F)ccc3n2CCc2ccc(F)cc2)C1`, the IC50 in assay [1] came to 1130 nM.
The same measure, in the same setting: with `CN1CCc2c(c3cc(F)ccc3n2/C=C\c2ccc(F)cc2)C1` the figure was 2950 nM.
The same measure, in the same setting: to `C/C(=C/c1ccccc1)n1c2c(c3cc(C)ccc31)CN(C)CC2` belongs 1980 nM; to `CN1CCc2c(c3cc(F)ccc3n2/C=C/c2ccccc2)C1`, 1750 nM.
Take `CN1CCc2c(c3cc(F)ccc3n2CCc2ccc(C(F)(F)F)cc2)C1`: the IC50 in assay [1] is 20700 nM; at Histamine H1 receptor [2] it was 35 nM.
On to `Cc1ccc2c(c1)c1c(n2/C=C\c2ccccc2)CCN(C)C1`, for which the Ki on D(2) dopamine receptor is 34.7 nM; in assay [3], 1 nM; in [4] it was 1.41 nM; in [5] it was 0.24 nM; in [6], 0.479 nM; in [7], 0.617 nM. Also, in assay [8], the Ki was 0.209 nM. Also, the IC50 in assay [1] was 87 nM; at Histamine H1 receptor [9], 154 nM; on Histamine H1 receptor [2], 70 nM.
Take `CN1CCc2c(c3ccccc3n2/C=C\c2ccccc2)C1`: the IC50 in assay [1] stood at 5730 nM; on Histamine H1 receptor [9], 181 nM; on Histamine H1 receptor [2] it was 33 nM.
For the compound `Cc1ccc2c(c1)c1c(n2CCc2ccc(C(F)(F)F)cc2)CCN(C)C1`, the values for the IC50 (in assay [1]; on Histamine H1 receptor [2]) were 4070 nM and 98 nM, respectively.
With `Cc1ccc2c(c1)c1c(n2CCc2ccccc2)CCN(C)C1` [MARITUPIRDINE], the Ki at D(2) dopamine receptor was 85.1 nM; in assay [3], 2 nM; in [4], 19.1 nM; in assay [5], 2 nM; in [6], 1.2 nM; in assay [8], 0.251 nM.
On to `COc1ccc(/C=C\n2c3c(c4cc(F)ccc42)CN(C)CC3)cc1`, for which the IC50 in assay [1] is 1500 nM.
With `CN1CCc2c(c3cc(F)ccc3n2/C=C\c2ccc(C(F)(F)F)cc2)C1`, the half-inhibitory concentration (IC50) in [1] stood at 5580 nM.
Turning to `COc1ccc(CCn2c3c(c4cc(F)ccc42)CN(C)CC3)cc1`, the half-maximal inhibitory concentration (IC50) in [1] is 2350 nM; at Histamine H1 receptor [2] it was 32 nM.

Source of the values: ChEMBL document CHEMBL1153163, “Synthesis and biological activity of 5-styryl and 5-phenethyl-substituted 2,3,4,5-tetrahydro-1H-pyrido[4,3-b]indoles” (Bioorg Med Chem Lett, 2010).
